≈ marks a conversion by molar mass, not a printed value. Calls of active or inactive are those of the source. No cut-off for these calls is given here.
Legend:
Staphylococcus aureus [1] = test: Antibacterial activity against methicillin-sensitive Staphylococcus aureus ATCC 6538 assessed as inhibition of bacterial growth incubated for 18 to 20 hrs by broth microdilution method; assay type: functional; conditions: time 18-20 hrs
How it was run: (§1)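 Broth microdilution per CLSI. Inoculum was set to 0.5 McFarland and diluted in CAMHB to about 5×10^5 CFU/mL. Serial dilutions of agent were incubated aerobically at 37 °C for 18–20 h. MIC was read visually as the lowest concentration with complete growth inhibition.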

Staphylococcus aureus [2] = test: Antibacterial activity against methicillin-sensitive Staphylococcus aureus NRS 107 assessed as inhibition of bacterial growth incubated for 18 to 20 hrs by broth microdilution method; assay type: functional; conditions: time 18-20 hrs; how it was run: as §1
Staphylococcus aureus [3] = test: Antibacterial activity against methicillin-resistant Staphylococcus aureus NRS119 assessed as inhibition of bacterial growth incubated for 18 to 20 hrs by broth microdilution method; assay type: functional; conditions: time 18-20 hrs; how it was run: as §1
Enterococcus faecalis = test: Antibacterial activity against vancomycin-resistant Enterococcus faecalis ATCC 51299 assessed as inhibition of bacterial growth incubated for 18 to 20 hrs by broth microdilution method; assay type: functional; conditions: time 18-20 hrs
How it was run: (§2)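 Broth microdilution per CLSI. Enterococci were diluted to about 5×10^5 CFU/mL in TSB and incubated aerobically with serial dilutions of agent at 37 °C for 18–20 h. MIC was read visually as the lowest concentration with no visible growth.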

Enterococcus faecium = test: Antibacterial activity against vancomycin-resistant Enterococcus faecium ATCC 700221 assessed as inhibition of bacterial growth incubated for 18 to 20 hrs by broth microdilution method; assay type: functional; conditions: time 18-20 hrs; how it was run: as §2
Staphylococcus aureus [4] = test: Downregulation of EsxA protein expression in Staphylococcus aureus assessed as log2 of fold change in protein level measured after 2 hrs by LC-MS/MS analysis relative to control; assay type: functional
How it was run: (§3)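 S. aureus ATCC 25923 at OD600 0.6 was treated with compound or DMSO for 2 h at 37 °C, normalised to OD600 1.1, and washed in PBS. Cells were pressure-lysed in 100 mM ammonium bicarbonate, then acetone-precipitated, reduced with DTT, alkylated with iodoacetamide, and digested with trypsin/Lys-C. Peptides were desalted and run on LC-MS/MS. Label-free quantitation used proteins present in all 3 samples, filtered at p<0.05 against DMSO.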

Staphylococcus aureus [5] = test: Downregulation of NarG protein expression in Staphylococcus aureus assessed as log2 of fold change in protein level measured after 2 hrs by LC-MS/MS analysis relative to control; assay type: functional; how it was run: as §3
Staphylococcus aureus [6] = test: Upregulation of TraG protein expression in Staphylococcus aureus assessed as log2 of fold change in protein level measured after 2 hrs by LC-MS/MS analysis relative to control; assay type: functional
How it was run: (§4)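 S. aureus ATCC 25923 at OD600 0.6 exposed to compound or DMSO control for 2 h at 37°C, normalized to OD600 1.1 and PBS-washed. Cells were pressure-cycling lysed in 100 mM ammonium bicarbonate, and 50 μg protein was acetone-precipitated, reduced and alkylated, then Trypsin/Lys-C digested and C18-desalted. About 1 μg peptides went to LC-MS/MS. Label-free quantitation kept proteins present in all 3 samples, filtered at p <0.05.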

Mus musculus [7] = test: Acceleration of wound healing in methicillin-resistant Staphylococcus aureus USA300 infected Balb/c mouse model assessed as reduction in MCP-1 protein level in skin wounds administered topically twice daily 2 days post infection and measured after 5 days post compound treatment; assay type: functional, organism-based; conditions: time 5.0 day
How it was run: (§5)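 Mice had two 6-mm dorsal excisional wounds, each infected with 20 μL of 4.2×10^9 CFU/mL MRSA USA300 and covered with Tegaderm. Treatment began 2 days after infection (n=5 per group): 2% compound in petroleum jelly applied topically twice daily for 5 days. Right-wound homogenates in PBS were centrifuged, supernatants pooled per group, and protein normalised by BCA. Cytokines were measured by mouse cytokine array (pg/mL).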

Mus musculus [8] = test: Acceleration of wound healing in methicillin-resistant Staphylococcus aureus USA300 infected Balb/c mouse model assessed as reduction in TNF-alpha level in skin wounds administered topically twice daily 2 days post infection and measured after 5 days post compound treatment; assay type: functional, organism-based; conditions: time 5.0 day; how it was run: as §5
Mus musculus [9] = test: Acceleration of wound healing in methicillin-resistant Staphylococcus aureus USA300 infected Balb/c mouse model assessed as reduction in IL-1beta level in skin wounds administered topically twice daily 2 days post infection and measured after 5 days post compound treatment; assay type: functional, organism-based; conditions: time 5.0 day; how it was run: as §5
Staphylococcus aureus [10] = test: Upregulation of siderophore biosynthesis protein SbnE expression in Staphylococcus aureus measured after 2 hrs by LC-MS/MS analysis; assay type: functional; how it was run: as §4
Staphylococcus aureus [11] = test: Upregulation of Cro/CI family transcriptional regulator expression in Staphylococcus aureus measured after 2 hrs by LC-MS/MS analysis; assay type: functional; how it was run: as §4
Staphylococcus aureus [12] = test: Upregulation of dihydroxyacetone kinase subunit L expression in Staphylococcus aureus measured after 2 hrs by LC-MS/MS analysis; assay type: functional; how it was run: as §4
Staphylococcus aureus [13] = test: Upregulation of siderophore biosynthesis protein SbnF in Staphylococcus aureus measured after 2 hrs by LC-MS/MS analysis; assay type: functional; how it was run: as §4
Staphylococcus aureus [14] = test: Downregulation of PTS mannose transporter subunit IIABC protein expression in Staphylococcus aureus measured after 2 hrs by LC-MS/MS analysis; assay type: functional; how it was run: as §3
Staphylococcus aureus [15] = test: Downregulation of glycero-phosphodiester phosphodiesterase protein expression in Staphylococcus aureus measured after 2 hrs by LC-MS/MS analysis; assay type: functional; how it was run: as §3
Staphylococcus aureus [16] = test: Downregulation of threonine synthase protein expression in Staphylococcus aureus measured after 2 hrs by LC-MS/MS analysis; assay type: functional; how it was run: as §4
Staphylococcus aureus [17] = test: Downregulation of hydrolase protein expression in Staphylococcus aureus measured after 2 hrs by LC-MS/MS analysis; assay type: functional; how it was run: as §3
Staphylococcus aureus [18] = test: Downregulation of peptidase protein expression in Staphylococcus aureus measured after 2 hrs by LC-MS/MS analysis; assay type: functional; how it was run: as §4
Staphylococcus aureus [19] = test: Downregulation of nitrite reductase (NAD(P)H) small subunit protein expression in Staphylococcus aureus measured after 2 hrs by LC-MS/MS analysis; assay type: functional; how it was run: as §4

`CC1CC(C)CN(S(=O)(=O)c2ccc(C(=O)Nc3nnc(-c4ccc(C(F)(F)F)cc4)o3)cc2)C1` (stereo unspecified) gave an MIC (Staphylococcus aureus [1]) of 0.25 µg/mL (≈ 0.492 µM), an MIC (Staphylococcus aureus [2]) of 0.25 µg/mL (≈ 0.492 µM) and an MIC (Staphylococcus aureus [3]) of 0.25 µg/mL (≈ 0.492 µM). The MIC (Enterococcus faecalis) was 0.25 µg/mL (≈ 0.492 µM), the MIC (Enterococcus faecium) was 0.25 µg/mL (≈ 0.492 µM) and the log2FC (Staphylococcus aureus [4]) was -2. The log2FC (Staphylococcus aureus [5]) was -2, the log2FC (Staphylococcus aureus [6]) was 2 and the Activity (Mus musculus [7]) was “Active”. The Activity (Mus musculus [8]) was “Active”, the Activity (Mus musculus [9]) was “Active” and the Activity (Staphylococcus aureus [10]) was “Active”. The Activity (Staphylococcus aureus [11]) was “Active”, the Activity (Staphylococcus aureus [12]) was “Active” and the Activity (Staphylococcus aureus [13]) was “Active”. The Activity (Staphylococcus aureus [14]) was “Active”, the Activity (Staphylococcus aureus [15]) was “Active” and the Activity (Staphylococcus aureus [16]) was “Active”. The Activity (Staphylococcus aureus [17]) was “Active”, the Activity (Staphylococcus aureus [18]) was “Active” and the Activity (Staphylococcus aureus [19]) was “Active”.

— ChEMBL document CHEMBL5154895, “Mechanistic Studies and In Vivo Efficacy of an Oxadiazole-Containing Antibiotic” (J Med Chem, 2022)
